Measurements taken from ChEMBL document CHEMBL4219099, “Design, synthesis and biological evaluation of novel 7-azaspiro[3.5]nonane derivatives as GPR119 agonists” (Bioorg Med Chem, 2018).
In brackets after ≈: the same amount, converted by molar mass.

Legend:
[1] = target: T1, Glucose-dependent insulinotropic receptor (Homo sapiens, UniProt Q8TDV5); assay: Agonist activity at human GPR119 expressed in Flp-In-T-Rex-HEK293 cells assessed as increase in intracellular cAMP level after 30 mins by HTRF assay; assay type: functional, cell-based
T1 sequence (Q8TDV5 whole entry): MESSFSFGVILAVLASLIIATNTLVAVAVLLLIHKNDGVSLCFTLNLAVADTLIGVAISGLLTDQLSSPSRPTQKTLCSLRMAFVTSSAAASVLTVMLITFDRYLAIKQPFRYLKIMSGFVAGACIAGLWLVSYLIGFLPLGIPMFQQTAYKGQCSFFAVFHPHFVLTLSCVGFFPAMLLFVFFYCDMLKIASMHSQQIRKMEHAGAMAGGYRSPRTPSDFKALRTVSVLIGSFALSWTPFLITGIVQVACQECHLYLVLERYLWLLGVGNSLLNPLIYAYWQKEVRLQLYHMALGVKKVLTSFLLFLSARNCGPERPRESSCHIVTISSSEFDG
Summary of the method: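 Flp-In-T-Rex-HEK293 cells overexpressing human GPR119, tetracycline-induced 24 h, plated at 5000 cells/well in D-MEM with 1 mM IBMX and 0.01% BSA, then exposed to compound 30 min at 37 °C. cAMP read with HiRange HTRF kit. Basal cAMP subtracted from stimulated level; EC50 taken as concentration giving 50% of maximal response, fitted from dose-response curves.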

[2] = Aqueous solubility of the compound in pH 6.8 phosphate buffer after 24 hrs by HPLC analysis; assay type: physicochemical
Summary of the method: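 Excess solid shaken in pH 6.8 phosphate buffer at 25 °C for 24 h. Suspension centrifuged at 3000 and 11000 rpm, 10 min each. Supernatant diluted in 50% aqueous acetonitrile and quantified by reversed-phase HPLC (0.1% phosphoric acid/acetonitrile, column 40 °C, UV 210 nm).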

[3] = Solubility of the compound in fasted state simulated intestinal fluid incubated for 2 hrs in shaker and subsequently incubated at 37 degC for 22 hrs in water bath by HPLC analysis; assay type: physicochemical
Summary of the method: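 FaSSIF (pH 6.5) with excess compound shaken at 25 °C for 2 h, then held at 37 °C for 22 h. Centrifuged at 3000 and 11000 rpm, 10 min. Supernatant diluted with 50% aqueous acetonitrile or acetonitrile/methanol 1:1. Concentration by reversed-phase HPLC: 0.1% phosphoric acid/acetonitrile, column 40 °C, UV 210 nm.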

Cytochrome P450 1A2 = target: T2, Cytochrome P450 1A2 (Homo sapiens, UniProt P05177); assay: Inhibition of CYP1A2 in human liver microsomes; assay type: ADME
T2 sequence (P05177 whole entry): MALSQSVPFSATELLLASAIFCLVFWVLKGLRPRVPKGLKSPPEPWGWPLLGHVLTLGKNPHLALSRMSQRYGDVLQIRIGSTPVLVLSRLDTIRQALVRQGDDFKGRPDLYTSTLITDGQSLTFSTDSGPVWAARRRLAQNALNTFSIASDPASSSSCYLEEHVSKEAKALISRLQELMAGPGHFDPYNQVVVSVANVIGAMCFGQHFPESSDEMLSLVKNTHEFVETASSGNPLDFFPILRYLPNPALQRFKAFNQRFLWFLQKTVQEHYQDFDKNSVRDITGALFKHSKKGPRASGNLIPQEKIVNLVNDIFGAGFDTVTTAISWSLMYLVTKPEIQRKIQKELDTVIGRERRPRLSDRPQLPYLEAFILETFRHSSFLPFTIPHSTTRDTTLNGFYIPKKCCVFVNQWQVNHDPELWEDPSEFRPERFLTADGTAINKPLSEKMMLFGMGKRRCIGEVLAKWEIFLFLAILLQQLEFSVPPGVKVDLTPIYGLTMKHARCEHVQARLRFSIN

Cytochrome P450 2C9 = Cytochrome P450 2C9 (Homo sapiens, UniProt P11712); assay: Inhibition of CYP2C9 in human liver microsomes; assay type: ADME
Cytochrome P450 2C9, sequence (P11712 whole entry): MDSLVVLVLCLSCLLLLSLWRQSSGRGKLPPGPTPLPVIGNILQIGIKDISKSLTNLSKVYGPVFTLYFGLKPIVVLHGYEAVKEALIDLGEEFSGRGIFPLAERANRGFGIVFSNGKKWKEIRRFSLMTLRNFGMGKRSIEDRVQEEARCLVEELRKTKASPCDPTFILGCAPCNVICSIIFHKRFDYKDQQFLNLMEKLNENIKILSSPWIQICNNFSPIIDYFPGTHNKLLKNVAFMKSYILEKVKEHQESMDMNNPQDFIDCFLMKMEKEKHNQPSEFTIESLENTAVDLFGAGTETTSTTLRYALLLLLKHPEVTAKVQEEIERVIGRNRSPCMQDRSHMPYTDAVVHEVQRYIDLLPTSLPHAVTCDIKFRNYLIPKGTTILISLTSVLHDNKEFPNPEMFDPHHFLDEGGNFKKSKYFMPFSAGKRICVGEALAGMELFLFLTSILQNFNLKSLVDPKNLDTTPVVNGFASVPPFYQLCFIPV

Cytochrome P450 2C19 = Cytochrome P450 2C19 (Homo sapiens, UniProt P33261); assay: Inhibition of CYP2C19 in human liver microsomes; assay type: ADME
Cytochrome P450 2C19, sequence (P33261 whole entry): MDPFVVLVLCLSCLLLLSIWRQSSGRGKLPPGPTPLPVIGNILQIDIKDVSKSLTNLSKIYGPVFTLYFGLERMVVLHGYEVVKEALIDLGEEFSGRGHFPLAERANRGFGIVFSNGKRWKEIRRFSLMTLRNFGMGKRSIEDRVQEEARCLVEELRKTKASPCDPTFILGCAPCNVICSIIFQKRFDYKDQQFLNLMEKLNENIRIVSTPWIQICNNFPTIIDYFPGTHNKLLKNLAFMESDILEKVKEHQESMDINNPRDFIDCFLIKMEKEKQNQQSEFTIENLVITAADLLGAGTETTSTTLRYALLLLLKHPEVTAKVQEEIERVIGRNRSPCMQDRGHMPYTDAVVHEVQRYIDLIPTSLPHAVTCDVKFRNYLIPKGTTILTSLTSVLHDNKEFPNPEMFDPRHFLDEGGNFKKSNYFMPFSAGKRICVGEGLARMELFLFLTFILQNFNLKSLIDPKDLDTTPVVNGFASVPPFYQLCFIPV

Cytochrome P450 2D6 = Cytochrome P450 2D6 (Homo sapiens, UniProt P10635); assay: Inhibition of CYP2D6 in human liver microsomes; assay type: ADME
Cytochrome P450 2D6, sequence (P10635 whole entry): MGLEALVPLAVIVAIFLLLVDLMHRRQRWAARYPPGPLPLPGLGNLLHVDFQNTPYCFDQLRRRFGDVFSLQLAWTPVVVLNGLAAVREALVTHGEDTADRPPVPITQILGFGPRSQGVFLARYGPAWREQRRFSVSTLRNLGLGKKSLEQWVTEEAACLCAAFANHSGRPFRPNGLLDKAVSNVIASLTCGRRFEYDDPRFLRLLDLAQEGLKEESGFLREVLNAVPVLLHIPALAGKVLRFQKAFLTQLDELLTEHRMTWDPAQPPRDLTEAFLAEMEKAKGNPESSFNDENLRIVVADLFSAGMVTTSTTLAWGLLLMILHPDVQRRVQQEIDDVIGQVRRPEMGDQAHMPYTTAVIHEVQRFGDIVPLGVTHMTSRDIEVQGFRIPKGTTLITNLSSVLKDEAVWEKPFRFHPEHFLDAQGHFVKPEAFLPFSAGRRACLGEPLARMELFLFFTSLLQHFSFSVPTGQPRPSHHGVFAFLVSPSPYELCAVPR

Cytochrome P450 3A4 = Cytochrome P450 3A4 (Homo sapiens, UniProt P08684); assay: Inhibition of CYP3A4 in human liver microsomes; assay type: ADME
Cytochrome P450 3A4, sequence (P08684 whole entry): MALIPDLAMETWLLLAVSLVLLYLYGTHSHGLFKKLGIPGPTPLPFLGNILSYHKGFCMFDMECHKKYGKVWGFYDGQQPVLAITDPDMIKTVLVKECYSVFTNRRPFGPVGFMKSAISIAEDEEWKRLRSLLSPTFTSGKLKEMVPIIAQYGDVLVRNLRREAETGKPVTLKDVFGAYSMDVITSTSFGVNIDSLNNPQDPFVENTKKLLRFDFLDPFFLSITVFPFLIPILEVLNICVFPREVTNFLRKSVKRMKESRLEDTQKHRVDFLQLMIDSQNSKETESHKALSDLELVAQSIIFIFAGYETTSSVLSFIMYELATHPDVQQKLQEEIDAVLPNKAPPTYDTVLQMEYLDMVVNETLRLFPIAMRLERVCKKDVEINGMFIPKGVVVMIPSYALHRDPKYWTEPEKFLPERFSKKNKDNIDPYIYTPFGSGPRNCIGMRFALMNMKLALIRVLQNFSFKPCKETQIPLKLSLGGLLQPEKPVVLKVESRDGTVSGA

[4] = Clearance in Sprague-Dawley rat plasma at 3 mg/kg, iv or 10 mg/kg, po by liquid chromatography-tandem mass spectrometry analysis; assay type: ADME, organism-based
Summary of the method: (§1)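 Fasted male SD rats given a single dose, iv 3 mg/kg in 20% 2-hydroxypropyl-β-cyclodextrin or po 10 mg/kg in 0.5% methylcellulose with 0.1% Tween80. Tail-vein blood taken at time points and spun to plasma. Analyte quantified by LC-MS/MS; parameters from non-compartmental analysis.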

[5] = Volume of distribution at steady state in Sprague-Dawley rat plasma at 3 mg/kg, iv by liquid chromatography-tandem mass spectrometry analysis; assay type: ADME, organism-based; settings: read-out: Vdss; summary of the method: as §1
[6] = Half life in Sprague-Dawley rat plasma at 3 mg/kg, iv by liquid chromatography-tandem mass spectrometry analysis; assay type: ADME, organism-based; summary of the method: as §1
[7] = AUC (0 to t) in Sprague-Dawley rat plasma at 10 mg/kg, po by liquid chromatography-tandem mass spectrometry analysis; assay type: ADME, organism-based; summary of the method: as §1
[8] = Oral bioavailability in Sprague-Dawley rat plasma at 10 mg/kg by liquid chromatography-tandem mass spectrometry analysis; assay type: ADME, organism-based; summary of the method: as §1
Rattus norvegicus [9] = assay: Antidiabetic activity in Zucker diabetic rat assessed as reduction in plasma glucose AUC (0 to 2 hrs) at 10 mg/kg, po pretreated for 30 mins followed by glucose challenge by oGTT assay relative to control; assay type: functional; parameters: scale not given: the % may be the effect or the level left
Summary of the method: (§2)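 Male Zucker diabetic fatty and lean rats, 9 weeks old, fasted overnight. Dosed orally in 20 w/v% HP-β-CD; 30 min later given oral glucose at 2 g/kg. Tail-vein plasma glucose followed over 2 h by glucose assay kit. Glucose excursion expressed as ΔAUC 0–2 h versus vehicle; mean ± SE, Welch's t-test.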

Rattus norvegicus [10] = assay: Antidiabetic activity in Zucker diabetic rat assessed as reduction in plasma glucose AUC (0 to 2 hrs) at 30 mg/kg, po pretreated for 30 mins followed by glucose challenge by oGTT assay relative to control; assay type: functional; parameters: scale not given: the % may be the effect or the level left; summary of the method: as §2

Structure (SMILES) | EC50 [1] [nM] | solubility at 24 h [2] [µg/mL] | solubility at 24 h [3] [µg/mL] | other results
CC(C)OC(=O)N1CCC2(CC1)CC(CCCOc1ccc(S(C)(=O)=O)cc1)C2 | 70 | 0.17 (≈ 0.401 µM) | 7.09 (≈ 16.7 µM) | 
CC(C)(C)OC(=O)N1CCC2(CC1)CC2CCCOc1ccc(S(C)(=O)=O)cc1 (stereo unspecified) | 830 |  |  | 
CC(C)OC(=O)N1CCC2(CC1)CC(CCCOc1ccc(C(=O)N3CCCC3)c(F)c1)C2 | 29 | 3.85 (≈ 8.36 µM) | 92.4 (≈ 201 µM) | IC50 (Cytochrome P450 1A2; read-out: IC50): < 10000 nM; IC50 (Cytochrome P450 2C9; read-out: IC50): < 10000 nM; IC50 (Cytochrome P450 2C19; read-out: IC50): < 10000 nM
CCc1cnc(N2CCC3(CC2)CC(CCCOc2ccc(S(C)(=O)=O)cc2F)C3)nc1 | 225 |  |  | 
CC(C)OC(=O)N1CCC2(CC1)CC(CCCOc1ccc(C(=O)NC3CC3)cn1)C2 | 63 | 2.24 (≈ 5.21 µM) |  | 
CC(C)(C)OC(=O)N1CCC2(CCC(CCCOc3ccc(S(C)(=O)=O)cc3)CC2)CC1 | 2590 |  |  | 
CC(C)OC(=O)N1CCC2(CC1)CC(CCCOc1ccc(C(=O)N3CC(O)C3)c(F)c1)C2 | 40 | 1.89 (≈ 4.09 µM) |  | IC50 (Cytochrome P450 2C9; read-out: IC50): < 10000 nM; IC50 (Cytochrome P450 2C19; read-out: IC50): < 10000 nM
CC(C)(C)OC(=O)N1CCC2(CC1)CC2CCOc1ccc(S(C)(=O)=O)cc1 (stereo unspecified) | 2390 |  |  | 
CC(C)OC(=O)N1CCC2(CC1)CC(CCCOc1ccc(C(N)=O)c(F)c1)C2 | 52 |  |  | 
CC(C)OC(=O)N1CCC2(CC1)CC(CCCOc1ccc(C(=O)N(C)C3CC3)c(F)c1)C2 | 67 |  |  | 
CC(C)OC(=O)N1CCC2(CC1)CC(CCCOc1ccc(C(=O)NCC(N)=O)c(F)c1)C2 | 48 | 1.77 (≈ 3.82 µM) | 18.4 (≈ 39.7 µM) | IC50 (Cytochrome P450 1A2): Not Active; IC50 (Cytochrome P450 2C9): Not Active; IC50 (Cytochrome P450 2C19): Not Active; IC50 (Cytochrome P450 2D6): Not Active; IC50 (Cytochrome P450 3A4): Not Active; clearance [4]: 15.5 mL/min/kg; Vd [5]: 1.01 L/kg; half-life [6]: 50.5 min; AUC(0-t) [7]: 9510 ng·h/mL; bioavailability [8]: 88.6%; Activity (Rattus norvegicus [9]): 34%; Activity (Rattus norvegicus [10]): 40.2%
Cc1ccc(N2CCC3(CC2)CC(CCCOc2ccc(S(C)(=O)=O)cc2)C3)nc1 | 348 |  |  | 
CC(C)(C)OC(=O)N1CCC2(CCC(CCOc3ccc(S(C)(=O)=O)cc3)CC2)CC1 | 55 |  |  | 
CCc1cnc(N2CCC3(CC2)CC(CCCOc2ccc(S(C)(=O)=O)c(F)c2)C3)nc1 | 123 |  |  | 
CC(C)OC(=O)N1CCC2(CC1)CC(CCCOc1ccc(C(=O)NC3CC3)c(F)c1)C2 | 8 | 0.21 (≈ 0.47 µM) | 8.58 (≈ 19.2 µM) | 
CC(C)OC(=O)N1CCC2(CC1)CC(CCCOc1ccc(C(=O)N3CCC3)c(F)c1)C2 | 34 | 3.43 (≈ 7.68 µM) |  | IC50 (Cytochrome P450 2C9; read-out: IC50): < 10000 nM; IC50 (Cytochrome P450 2C19; read-out: IC50): < 10000 nM
CC(C)OC(=O)N1CCC2(CC1)CC(CCCOc1ccc(C(=O)NC3CC3)nc1)C2 | 47 | 2.11 (≈ 4.91 µM) |  | 
CCc1cnc(N2CCC3(CC2)CC(CCCOc2ccc(S(C)(=O)=O)cc2)C3)nc1 | 31 | < 0.12 | 0.64 (≈ 1.44 µM) | 
CC(C)c1noc(N2CCC3(CC2)CC(CCCOc2ccc(S(C)(=O)=O)cc2)C3)n1 | 35 | < 0.13 | 2.51 (≈ 5.61 µM) | 

Now from value to compound, other results behind:

EC50 [1] [nM] | solubility at 24 h [2] [µg/mL] | solubility at 24 h [3] [µg/mL] | Structure (SMILES) | other results
25 |  |  | CC(C)(C)OC(=O)N1CCC2(CC1)CC(CCCOc1ccc(S(C)(=O)=O)cc1F)C2 | 
13 | < 0.15 | 1.27 (≈ 2.8 µM) | CC1(OC(=O)N2CCC3(CC2)CC(CCCOc2ccc(S(C)(=O)=O)c(F)c2)C3)CC1 | 
9 |  |  | CC(C)(C)OC(=O)N1CCC2(CC1)CC(CCCOc1ccc(S(C)(=O)=O)c(F)c1)C2 | 
183 |  |  | CC(C)(C)OC(=O)N1CCC2(CC1)CC(CCOc1ccc(S(C)(=O)=O)cc1)C2 | 
14 | < 0.13 | 3.48 (≈ 7.95 µM) | CC(C)(C)OC(=O)N1CCC2(CC1)CC(CCCOc1ccc(S(C)(=O)=O)cc1)C2 | 
18 | < 0.16 | 2.52 (≈ 5.71 µM) | CC(C)OC(=O)N1CCC2(CC1)CC(CCCOc1ccc(S(C)(=O)=O)c(F)c1)C2 | 
31 |  |  | CC(C)(C)COC(=O)N1CCC2(CC1)CC(CCCOc1ccc(S(C)(=O)=O)c(F)c1)C2 | 
154 |  |  | CC(C)(C)OC(=O)N1CCC2(CC1)CC(CCCCOc1ccc(S(C)(=O)=O)cc1)C2 | 
23 | < 0.14 | 7.65 (≈ 16.4 µM) | CS(=O)(=O)c1ccc(OCCCC2CC3(CCN(C(=O)OC4CCCC4)CC3)C2)cc1F | 
